According to publication PMC3319156 (Journal of Medicinal Chemistry, 2011):
Values belong to the compound of their own block, whether it stands above or below them.

Experiments:
Tyr861 of FAK = conditions: tumor cells; cited from earlier work
Tyr705 of Stat3 = Tyr705 of Stat3 (Homo sapiens, UniProt P40763); assay: Inhibition of constitutive Stat3 Tyr705 phosphorylation in MDA-MB-468 cells; type: cell-based; conditions: for effect on pStat3 band at 25 µM: MDA-MB-468, 25 µM; for concentration at which pStat3 was completely inhibited / concentration with noticeable inhibition of pStat3: MDA-MB-468, 2 h treatment, western blot; for time at which pStat3 formation was completely inhibited / time for which complete inhibition of pStat3 was sustained: MDA-MB-468, single dose of 5 µM
How it was run: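 MDA-MB-468 cells (4 × 10^5/well) were grown overnight in DMEM with 10% FCS. Prodrug was given from a 10 mM DMSO stock prepared fresh, for 2 h, or over a time course. After ice-cold PBS washes, cells were lysed (Hepes pH 7.4, Triton X-100, NaF, vanadate, protease inhibitors). 12 µg protein went on 8% SDS-PAGE/PVDF with 5% BSA block. Blots were probed for pStat3 Y705 by ECL, stripped at 50°C, and reprobed for total Stat3.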

Stat3 [1] = target: T1, Stat3 (Homo sapiens, UniProt P40763); assay: Inhibition of constitutive Stat3 phosphorylation in BT20 breast tumor cells; type: cell-based; conditions: screen
Stat3 [2] = target: T1, Stat3; assay: EGF-stimulated Stat3 phosphorylation in MDA-MB-468 cells; type: cell-based; conditions: MDA-MB-468, 5 µM, 1.5 h then EGF 30 min
Tyr694 of Stat5 = assay: Stat5 Tyr694 phosphorylation in MDA-MB-468 cells; type: cell-based; conditions: MDA-MB-468, 5 µM, 1.5 h then EGF 30 min
Ser473 of Akt = assay: Akt Ser473 phosphorylation in MDA-MB-468 cells; type: cell-based; conditions: MDA-MB-468, 5 µM, 1.5 h then EGF 30 min
[3] = system: Tyr861 of the focal adhesion kinase (FAK); assay: Constitutive FAK Tyr861 phosphorylation in MDA-MB-468 cells; type: cell-based; conditions: MDA-MB-468, 2 h treatment
How it was run: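 Constitutive signal, no stimulus: MDA-MB-468 cells were plated overnight in DMEM/10% FCS and given test compound from a 10 mM DMSO stock for 2 h. Cells were lysed in Hepes pH 7.4 detergent buffer with phosphatase and protease inhibitors. Protein was separated by SDS-PAGE, blotted to PVDF, blocked with 5% BSA, and probed for pTyr861 FAK and total FAK.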

Tyr701 of Stat1 = target: T2, Tyr701 of Stat1 (Homo sapiens, UniProt P42224); assay: IFNγ-stimulated Stat1 Tyr701 phosphorylation in MDA-MB-468 cells; type: cell-based; conditions: MDA-MB-468, 1.5 h then 30 min IFNγ
T2 sequence (P42224 1-750): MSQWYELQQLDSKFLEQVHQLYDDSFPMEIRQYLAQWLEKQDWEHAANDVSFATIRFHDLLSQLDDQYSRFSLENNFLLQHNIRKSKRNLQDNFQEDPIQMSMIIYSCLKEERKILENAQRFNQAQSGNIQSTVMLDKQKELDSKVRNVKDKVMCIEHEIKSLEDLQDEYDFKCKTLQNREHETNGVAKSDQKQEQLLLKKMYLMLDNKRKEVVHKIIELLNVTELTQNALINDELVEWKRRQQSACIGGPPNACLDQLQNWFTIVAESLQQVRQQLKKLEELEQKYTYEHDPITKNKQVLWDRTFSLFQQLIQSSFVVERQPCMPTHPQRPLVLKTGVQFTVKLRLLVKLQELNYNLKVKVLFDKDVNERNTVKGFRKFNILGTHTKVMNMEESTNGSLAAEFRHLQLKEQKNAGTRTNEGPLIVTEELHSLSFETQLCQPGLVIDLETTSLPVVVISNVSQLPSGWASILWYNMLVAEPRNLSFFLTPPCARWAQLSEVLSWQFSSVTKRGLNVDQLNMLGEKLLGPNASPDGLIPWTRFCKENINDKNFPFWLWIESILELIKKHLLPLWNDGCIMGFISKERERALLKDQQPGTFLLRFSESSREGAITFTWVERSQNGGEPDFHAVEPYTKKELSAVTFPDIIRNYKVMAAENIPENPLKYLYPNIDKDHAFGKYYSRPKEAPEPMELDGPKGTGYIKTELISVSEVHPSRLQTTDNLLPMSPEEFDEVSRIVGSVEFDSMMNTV
How it was run: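 MDA-MB-468 cells were prepared as for the Stat3 assay (plated overnight in DMEM/10% FCS) and exposed to increasing test compound concentrations for 1.5 h. Interferon γ was then added at 25 ng/mL for 30 min. Lysates were run on PAGE, blotted to PVDF, and probed for pTyr701 Stat1 and total Stat1 with chemiluminescent detection.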

[4] = system: cultured melanoma, breast, prostate, and pancreatic tumor cell lines; conditions: cited from earlier work
MDA-MB-468 cells = assay: Cytotoxicity to MDA-MB-468 cells, MTT assay; type: cell-based; conditions: MDA-MB-468, treated daily for three days
How it was run: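 MDA-MB-468 cells in DMEM with 10% FBS were plated at 1500 cells/well in triplicate, and the medium was changed the next day. Prodrug was dissolved fresh in ethanol to a 10 mM stock, diluted, and added. Further doses went into the same medium at 24 and 48 h, with final ethanol below 1%. Viability was read by MTT.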

H528 = assay: Growth inhibition of H528 NSCLC cells; type: cell-based; conditions: H528, 5–10 µM, data not shown

T1 sequence (P40763 whole entry): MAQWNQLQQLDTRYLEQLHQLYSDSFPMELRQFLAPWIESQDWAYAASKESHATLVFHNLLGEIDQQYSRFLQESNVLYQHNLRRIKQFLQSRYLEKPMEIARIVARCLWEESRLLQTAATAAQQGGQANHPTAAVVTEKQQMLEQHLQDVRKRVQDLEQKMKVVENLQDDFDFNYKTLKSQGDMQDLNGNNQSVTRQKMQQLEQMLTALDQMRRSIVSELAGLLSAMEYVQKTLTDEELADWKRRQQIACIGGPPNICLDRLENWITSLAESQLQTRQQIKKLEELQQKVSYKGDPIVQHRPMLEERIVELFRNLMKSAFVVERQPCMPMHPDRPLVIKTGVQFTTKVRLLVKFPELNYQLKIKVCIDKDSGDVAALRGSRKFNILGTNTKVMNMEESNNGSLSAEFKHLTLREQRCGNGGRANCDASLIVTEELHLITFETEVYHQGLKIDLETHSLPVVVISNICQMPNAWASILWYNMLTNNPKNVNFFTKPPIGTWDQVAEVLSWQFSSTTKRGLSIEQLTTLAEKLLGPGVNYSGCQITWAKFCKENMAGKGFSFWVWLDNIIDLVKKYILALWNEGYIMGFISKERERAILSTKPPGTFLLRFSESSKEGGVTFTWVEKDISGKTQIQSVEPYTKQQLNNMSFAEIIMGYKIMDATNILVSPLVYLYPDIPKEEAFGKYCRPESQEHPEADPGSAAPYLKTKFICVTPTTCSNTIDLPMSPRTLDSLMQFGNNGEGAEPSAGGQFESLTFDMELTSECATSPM
Tyr705 of Stat3, sequence (P40763 whole entry): as above

Structure (SMILES): Cc1nc(Nc2ncc(C(=O)Nc3c(C)cccc3Cl)s2)cc(N2CCN(CCO)CC2)n1 [dasatinib]
levels of Tyr861 phosphorylation on treatment (Tyr861 of FAK): decrease

Structure (SMILES): CCOP(=O)(OCC)C(F)(F)c1ccc(/C(C)=C/C(=O)N[C@H]2CCc3cccc4c3N(C2=O)[C@H](C(=O)N[C@H](C)CCC(N)=O)C4)cc1 [compound 40]
effect on pStat3 band at 25 µM (Tyr705 of Stat3): no effect on Stat3 phosphorylation

Structure (SMILES): Cc1cc(Nc2nc(N[C@@H](C)c3ncc(F)cn3)ncc2Cl)n[nH]1 [AZD1480]
cytotoxicity at concentrations that completely eliminated Tyr705 phosphorylation [4]: not cytotoxic

Structure (SMILES): CC(C)(C)c1nc2c3cc[nH]c(=O)c3c3cc(F)ccc3c2[nH]1 [P6]
cytotoxicity at concentrations that completely eliminated Tyr705 phosphorylation [4]: not cytotoxic

Structure (SMILES): C/C(=C\C(=O)N[C@H]1CCc2cccc3c2N(C1=O)[C@H](C(=O)N[C@@H](CCC(N)=O)C(=O)NCc1ccccc1)C3)c1ccc(C(F)(F)P(=O)(OCOC(=O)C(C)(C)C)OCOC(=O)C(C)(C)C)cc1 [compound 32]
effect on level of pStat3 (Tyr705 of Stat3; MDA-MB-468, 2 h, increasing concentrations): reduced the level of pStat3 in a dose-dependent manner

The next lines start with results.

concentration at which pStat3 was completely inhibited (Tyr705 of Stat3): 0.5 µM
time at which pStat3 formation was completely inhibited (Tyr705 of Stat3): 30 min
time for which complete inhibition of pStat3 was sustained (Tyr705 of Stat3): 4 h
ability to inhibit constitutive phosphorylation of Stat3 (Stat3 [1]): considerable potency
increase in Stat3 phosphorylation induced by EGF (Stat3 [2]): completely inhibited
concentration of complete inhibition of Stat1 phosphorylation (Tyr701 of Stat1): 5 µM
Structure (SMILES): CCCC[C@H](NC(=O)/C=C(\C)c1ccc(C(F)(F)P(=O)(OCOC(=O)C(C)(C)C)OCOC(=O)C(C)(C)C)cc1)C(=O)N1C[C@H]2C[C@H]2[C@H]1C(=O)N[C@H](C)CCC(N)=O [compound 37]
Stat5 phosphorylation (Tyr694 of Stat5): not inhibited
Akt Ser473 phosphorylation (Ser473 of Akt): do not inhibit Akt phosphorylation
FAK Tyr861 phosphorylation [3]: no reduction of Tyr861 phosphorylation

concentration at which pStat3 was completely inhibited (Tyr705 of Stat3): 5 µM
inhibition of the phosphorylation of Stat3 up to 1 µM (Tyr705 of Stat3; MDA-MB-468, up to 1 µM, 2 h): little inhibition
Structure (SMILES): CCCC[C@H](NC(=O)/C=C(\C)c1ccc(C(F)(F)P(=O)(OCOC(=O)C(C)(C)C)OCOC(=O)C(C)(C)C)cc1)C(=O)N1CC2CC2C1C(=O)NCCNC(N)=O (stereo partly drawn) [compound 39]

effect on pStat3 band at 25 µM (Tyr705 of Stat3): only partially reduced
Structure (SMILES): CCCC[C@H](NC(=O)/C=C(\C)c1ccc(C(F)(F)P(=O)(OCOC(=O)C(C)(C)C)OCOC(=O)C(C)(C)C)cc1)C(=O)N1C[C@@H]2C[C@@H]2[C@@H]1C(=O)N[C@H](C)CCC(N)=O [compound 38]

effect on pStat3 band at 25 µM (Tyr705 of Stat3): only partially reduced
concentration with noticeable inhibition of pStat3 (Tyr705 of Stat3): ≥ 25 µM
fold less potent at inhibiting Stat3 phosphorylation (Tyr705 of Stat3; relative to 35): 20–25 fold
Structure (SMILES): CCCC[C@H](NC(=O)/C=C(\C)c1ccc(C(F)(F)P(=O)(OCOC(=O)C(C)(C)C)OCOC(=O)C(C)(C)C)cc1)C(=O)N1C[C@@H]2C[C@@H]2[C@@H]1C(=O)N[C@@H](CCC(N)=O)C(C)OCc1ccccc1 (stereo partly drawn) [compound 36]

concentration at which pStat3 was completely inhibited (Tyr705 of Stat3): 0.5 µM
concentration with noticeable inhibition of pStat3 (Tyr705 of Stat3): 0.1 µM
Structure (SMILES): C[C@H](CCC(N)=O)NC(=O)[C@@H]1Cc2cccc3c2N1C(=O)[C@@H](NC(=O)/C=C/c1ccc(C(F)(F)P(=O)(OCOC(=O)C(C)(C)C)OCOC(=O)C(C)(C)C)cc1)CC3 [compound 33]

concentration at which pStat3 was completely inhibited (Tyr705 of Stat3): 0.5 µM
time at which pStat3 formation was completely inhibited (Tyr705 of Stat3): 30 min
time for which complete inhibition of pStat3 was sustained (Tyr705 of Stat3): 4 h
ability to inhibit constitutive phosphorylation of Stat3 (Stat3 [1]): considerable potency
increase in Stat3 phosphorylation induced by EGF (Stat3 [2]): completely inhibited
concentration of complete inhibition of Stat1 phosphorylation (Tyr701 of Stat1): 5 µM
Structure (SMILES): CCCC[C@H](NC(=O)/C=C(\C)c1ccc(C(F)(F)P(=O)(OCOC(=O)C(C)(C)C)OCOC(=O)C(C)(C)C)cc1)C(=O)N1C[C@H]2C[C@H]2[C@H]1C(=O)N[C@@H](CCC(N)=O)C(C)OCc1ccccc1 (stereo partly drawn) [compound 35]
Stat5 phosphorylation (Tyr694 of Stat5): not inhibited
Akt Ser473 phosphorylation (Ser473 of Akt): do not inhibit Akt phosphorylation
FAK Tyr861 phosphorylation [3]: no reduction of Tyr861 phosphorylation
survival curves with daily dosing compared with single dose (MDA-MB-468 cells): little change in the survival curves
inhibition (H528): < 20%
